Tests used:
Assay type in all cases: functional
Cooperia oncophora [1] = assay: Anthelmintic efficacy against immature (EL4) Cooperia oncopphora (C.o) in sheep at dose of 0.025 mg/kg administered orally; 20-59%
Cooperia oncophora [2] = assay: Anthelmintic efficacy against immature (EL4) Cooperia oncopphora (C.o) in sheep at dose of 0.05 mg/kg administered orally; 20-59%
Cooperia oncophora [3] = assay: Anthelmintic efficacy against immature (EL4) Cooperia oncopphora (C.o) in sheep at dose of 0.1 mg/kg administered orally; 20-59%
Cooperia oncophora [4] = assay: Anthelmintic efficacy against adult Cooperia oncopphora (C.o) in sheep at dose of 0.025 mg/kg administered orally; 0-19%
Summary of the method: (§1)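 Lambs experimentally infected with mixed gastrointestinal nematodes (H. contortus, O. circumcincta, T. axei, T. colubriformis, C. oncophora, Oe. columbianum) were dosed orally, 1–3 sheep per dose. An untreated infected group of 6 was included, with worm burdens given as the geometric mean number of worms per lamb. Efficacy was scored against adult and, where listed, EL4 stages.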

Cooperia oncophora [5] = assay: Anthelmintic efficacy against adult Cooperia oncopphora (C.o) in sheep at dose of 0.05 mg/kg administered orally; 0-19%; summary of the method: as §1
Cooperia oncophora [6] = assay: Anthelmintic efficacy against adult Cooperia oncopphora (C.o) in sheep at dose of 0.1 mg/kg administered orally; 0-19%; summary of the method: as §1
Haemonchus contortus [7] = assay: Anthelmintic efficacy against immature (EL4) Haemonchus contortus (H.c) in sheep at dose of 0.05 mg/kg administered orally; 60-89%
Haemonchus contortus [8] = assay: Anthelmintic efficacy against immature (EL4) Haemonchus contortus (H.c) in sheep at dose of 0.1 mg/kg administered orally; settings: route oral
Summary of the method: (§2)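 Lambs were experimentally infected with mixed gastrointestinal nematodes: Haemonchus contortus, Ostertagia circumcincta, Trichostrongylus axei, T. colubriformis, Cooperia oncophora and Oesophagostomum columbianum. Dosing was oral, in mg/kg, with 3 sheep per dose group. An untreated infected group of 6 sheep served as reference, with worm burdens given as the geometric mean per lamb. Immature (EL4) and adult worms were scored separately.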

Haemonchus contortus [9] = assay: Anthelmintic efficacy against adult Haemonchus contortus (H.c) in sheep at dose of 0.025 mg/kg administered orally; 0-19%; summary of the method: as §1
Haemonchus contortus [10] = assay: Anthelmintic efficacy against adult Haemonchus contortus (H.c) in sheep at dose of 0.05 mg/kg administered orally; 60-89%; summary of the method: as §1
Haemonchus contortus [11] = assay: Anthelmintic efficacy against adult Haemonchus contortus (H.c) in sheep at dose of 0.1 mg/kg administered orally; settings: route oral; summary of the method: as §1
Haemonchus contortus [12] = assay: Anthelmintic efficacy against immature (EL4) Haemonchus contortus (H.c) in sheep at dose of 0.025 mg/kg administered orally; 20-59%
[13] = tested on: Oesophagostomum columbianum; assay: Anthelmintic efficacy against Oseophagostomum columbianum (Oe. c) in sheep at dose of 0.025 mg/kg administered orally; 60-89%; summary of the method: as §1
[14] = tested on: Oesophagostomum columbianum; assay: Anthelmintic efficacy against Oseophagostomum columbianum (Oe. c) in sheep at dose of 0.05 mg/kg administered orally; 60-89%; summary of the method: as §1
[15] = tested on: Oesophagostomum columbianum; assay: Anthelmintic efficacy against Oseophagostomum columbianum (Oe. c) in sheep at dose of 0.1 mg/kg administered orally; settings: route oral; summary of the method: as §1
[16] = tested on: Teladorsagia circumcincta; assay: Anthelmintic efficacy against immature (EL4) Ostertagia circumcincta (O. c) in sheep at dose of 0.05 mg/kg administered orally; 0-19%
[17] = tested on: Teladorsagia circumcincta; assay: Anthelmintic efficacy against immature (EL4) Ostertagia circumcincta (O. c) in sheep at dose of 0.1 mg/kg administered orally; 0-19
[18] = tested on: Teladorsagia circumcincta; assay: Anthelmintic efficacy against adult Ostertagia circumcincta (O. c) in sheep at dose of 0.025 mg/kg administered orally; 60-89%; summary of the method: as §1
[19] = tested on: Teladorsagia circumcincta; assay: Anthelmintic efficacy against adult Ostertagia circumcincta (O. c) in sheep at dose of 0.05 mg/kg administered orally; 60-89%; summary of the method: as §1
[20] = tested on: Teladorsagia circumcincta; assay: Anthelmintic efficacy against adult Ostertagia circumcincta (O. c) in sheep at dose of 0.1 mg/kg administered orally; settings: route oral; summary of the method: as §1
[21] = tested on: Teladorsagia circumcincta; assay: Anthelmintic efficacy against immature (EL4) Ostertagia circumcincta (O. c) in sheep at dose of 0.025 mg/kg administered orally; 0-19%
Trichostrongylus axei [22] = assay: Anthelmintic efficacy against Trichostrongylus axei (T.a) in sheep at dose of 0.025 mg/kg administered orally; 0-19%; summary of the method: as §1
Trichostrongylus axei [23] = assay: Anthelmintic efficacy against Trichostrongylus axei (T.a) in sheep at dose of 0.05 mg/kg administered orally; 60-89%; summary of the method: as §1
[24] = tested on: Trichostrongylus colubriformis; assay: Minimal dose necessary to eliminate > 83% of Trichostrongylus colubriformis infection in gerbils
[25] = tested on: Trichostrongylus colubriformis; assay: Anthelmintic efficacy against Trichostrongylus colubriformis (T.c) in sheep at dose of 0.025 mg/kg administered orally; 0-19%; summary of the method: as §1
[26] = tested on: Trichostrongylus colubriformis; assay: Anthelmintic efficacy against Trichostrongylus colubriformis (T.c) in sheep at dose of 0.05 mg/kg administered orally; 60-89%; summary of the method: as §1
[27] = tested on: Trichostrongylus colubriformis; assay: Anthelmintic efficacy against Trichostrongylus colubriformis (T.c) in sheep at dose of 0.1 mg/kg administered orally; settings: route oral; summary of the method: as §2
Trichostrongylus axei [28] = assay: Anthelmintic efficacy against Trichostrongylus axei (T.a) in sheep at dose of 0.1 mg/kg administered orally; settings: route oral; summary of the method: as §1
Cooperia oncophora [29] = assay: Anthelmintic efficacy against immature (EL4) Cooperia oncopphora (C.o) in sheep at dose of 0.025 mg/kg administered orally; 0-19%; summary of the method: as §2
Cooperia oncophora [30] = assay: Anthelmintic efficacy against immature (EL4) Cooperia oncopphora (C.o) in sheep at dose of 0.1 mg/kg administered orally; settings: route oral; summary of the method: as §2
Cooperia oncophora [31] = assay: Anthelmintic efficacy against adult Cooperia oncopphora (C.o) in sheep at dose of 0.025 mg/kg administered orally; 20-59%; summary of the method: as §2
Cooperia oncophora [32] = assay: Anthelmintic efficacy against adult Cooperia oncopphora (C.o) in sheep at dose of 0.1 mg/kg administered orally; settings: route oral; summary of the method: as §2
Haemonchus contortus [33] = assay: Anthelmintic efficacy against immature (EL4) Haemonchus contortus (H.c) in sheep at dose of 0.05 mg/kg administered orally; settings: route oral; summary of the method: as §2
Haemonchus contortus [34] = assay: Anthelmintic efficacy against adult Haemonchus contortus (H.c) in sheep at dose of 0.025 mg/kg administered orally; settings: route oral; summary of the method: as §2
Haemonchus contortus [35] = assay: Anthelmintic efficacy against adult Haemonchus contortus (H.c) in sheep at dose of 0.05 mg/kg administered orally; settings: route oral; summary of the method: as §2
Haemonchus contortus [36] = assay: Anthelmintic efficacy against immature (EL4) Haemonchus contortus (H.c) in sheep at dose of 0.025 mg/kg administered orally; settings: route oral; summary of the method: as §2
[37] = tested on: Oesophagostomum columbianum; assay: Anthelmintic efficacy against Oseophagostomum columbianum (Oe. c) in sheep at dose of 0.05 mg/kg administered orally; settings: route oral; summary of the method: as §2
[38] = tested on: Teladorsagia circumcincta; assay: Anthelmintic efficacy against immature (EL4) Ostertagia circumcincta (O. c) in sheep at dose of 0.05 mg/kg administered orally; settings: route oral; summary of the method: as §2
[39] = tested on: Teladorsagia circumcincta; assay: Anthelmintic efficacy against immature (EL4) Ostertagia circumcincta (O. c) in sheep at dose of 0.1 mg/kg administered orally; settings: route oral; summary of the method: as §2
[40] = tested on: Teladorsagia circumcincta; assay: Anthelmintic efficacy against immature (EL4) Ostertagia circumcincta (O. c) in sheep at dose of 0.025 mg/kg administered orally; 20-59%; summary of the method: as §2
[41] = tested on: Teladorsagia circumcincta; assay: Anthelmintic efficacy against […] (EL4) Ostertagia circumcincta (O. c) in sheep at dose of 0.025 mg/kg administered orally; 60-89%; summary of the method: as §2
[42] = tested on: Teladorsagia circumcincta; assay: Anthelmintic efficacy against adult Ostertagia circumcincta (O. c) in sheep at dose of 0.05 mg/kg administered orally; settings: route oral; summary of the method: as §2
Trichostrongylus axei [43] = assay: Anthelmintic efficacy against Trichostrongylus axei (T.a) in sheep at dose of 0.025 mg/kg administered orally; 60-89%; summary of the method: as §2
Trichostrongylus axei [44] = assay: Anthelmintic efficacy against Trichostrongylus axei (T.a) in sheep at dose of 0.05 mg/kg administered orally; settings: route oral; summary of the method: as §2
[45] = tested on: Trichostrongylus colubriformis; assay: Anthelmintic efficacy against Trichostrongylus colubriformis (T.c) in sheep at dose of 0.025 mg/kg administered orally; 60-89%; summary of the method: as §2
[46] = tested on: Trichostrongylus colubriformis; assay: Anthelmintic efficacy against Trichostrongylus colubriformis (T.c) in sheep at dose of 0.05 mg/kg administered orally; settings: route oral; summary of the method: as §2
Cooperia oncophora [47] = assay: Anthelmintic efficacy against adult Cooperia oncopphora (C.o) in sheep at dose of 0.05 mg/kg administered orally; settings: route oral; summary of the method: as §2
Cooperia oncophora [48] = assay: Anthelmintic efficacy against immature (EL4) Cooperia oncopphora (C.o) in sheep at dose of 0.05 mg/kg administered orally; settings: route oral; summary of the method: as §2
[49] = tested on: Oesophagostomum columbianum; assay: Anthelmintic efficacy against Oseophagostomum columbianum (Oe. c) in sheep at dose of 0.025 mg/kg administered orally; settings: route oral; summary of the method: as §2

CC[C@H](C)[C@H]1O[C@]2(CC(O)[C@@H]1C)C[C@@H]1C[C@@H](C/C=C(\C)[C@@H](OC3CC(OC)C(OC4CC(OC)C(O)C(C)O4)C(C)O3)[C@@H](C)/C=C/C=C3\CO[C@@H]4[C@H](OC)C(C)=C[C@@H](C(=O)O1)[C@]34O)O2 (stereo partly specified) [AVERMECTIN A2]
Efficacy (Cooperia oncophora [1]): 20%
Efficacy (Cooperia oncophora [2]): 20%
Efficacy (Cooperia oncophora [3]): 20%
Efficacy (Cooperia oncophora [4]): 0%
Efficacy (Cooperia oncophora [5]): 0%
Efficacy (Cooperia oncophora [6]): 0%
Efficacy (Haemonchus contortus [7]): 60%
Efficacy (Haemonchus contortus [8]): >90%
Efficacy (Haemonchus contortus [9]): 0%
Efficacy (Haemonchus contortus [10]): 60%
Efficacy (Haemonchus contortus [11]): >90%
Efficacy (Haemonchus contortus [12]): 20%
Efficacy [13]: 60%
Efficacy [14]: 60%
Efficacy [15]: >90%
Efficacy [16]: 0%
Efficacy [17]: 0%
Efficacy [18]: 60%
Efficacy [19]: 60%
Efficacy [20]: >90%
Efficacy [21]: 0%
Efficacy (Trichostrongylus axei [22]): 0%
Efficacy (Trichostrongylus axei [23]): 60%
Dose [24]: 0.05 mg/kg
Efficacy [25]: 0%
Efficacy [26]: 60%
Efficacy [27]: >90%
Efficacy (Trichostrongylus axei [28]): >90%

CC[C@H](C)[C@H]1O[C@]2(C=C[C@@H]1C)C[C@@H]1C[C@@H](C/C=C(\C)[C@@H](O[C@H]3C[C@H](OC)[C@@H](O[C@H]4C[C@H](OC)[C@@H](O)[C@H](C)O4)[C@H](C)O3)[C@@H](C)/C=C/C=C3\CO[C@@H]4[C@H](O)C(C)=C[C@@H](C(=O)O1)[C@]34O)O2 [ABAMECTIN COMPONENT B1A]
Efficacy (Cooperia oncophora [29]): 0%
Efficacy (Cooperia oncophora [30]): >90%
Efficacy (Cooperia oncophora [31]): 20%
Efficacy (Cooperia oncophora [32]): >90%
Efficacy (Haemonchus contortus [33]): >90%
Efficacy (Haemonchus contortus [8]): >90%
Efficacy (Haemonchus contortus [34]): >90%
Efficacy (Haemonchus contortus [35]): >90%
Efficacy (Haemonchus contortus [11]): >90%
Efficacy (Haemonchus contortus [36]): >90%
Efficacy [37]: >90%
Efficacy [15]: >90%
Efficacy [38]: >90%
Efficacy [39]: >90%
Efficacy [40]: 20%
Efficacy [41]: 60%
Efficacy [42]: >90%
Efficacy [20]: >90%
Efficacy (Trichostrongylus axei [43]): 60%
Efficacy (Trichostrongylus axei [44]): >90%
Dose [24]: 0.025 mg/kg
Efficacy [45]: 60%
Efficacy [46]: >90%
Efficacy [27]: >90%
Efficacy (Cooperia oncophora [47]): >90%
Efficacy (Cooperia oncophora [48]): >90%
Efficacy (Trichostrongylus axei [28]): >90%
Efficacy [49]: >90%

Source: ChEMBL document CHEMBL1122071, “Avermectin acyl derivatives with anthelmintic activity” (1982)
